Active and inactive are the calls of the source. The calls are words filed in the database; no cut-off is given here. Bridge positions count the residues as written; N and C are the ends. Peptide text beside a SMILES is read from it.
Experiments:
[1] = target: T1, Neuronal acetylcholine receptor; alpha3/beta4 (Rattus norvegicus, UniProt P04757+P12392); assay: Inhibition of rat alpha3beta4 nAChR expressed in Xenopus laevis oocytes by voltage clamp technique; assay type: cell-based
How it was run: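 Oocytes expressing α3 chimera/β4 nAChR, voltage-clamped at ~22 °C. Concentrations below 1 μM perfused, with 1 s ACh pulses every 1 min; 1 μM and above given as a 5 min static bath. Lowest concentration tested 10 nM. IC50 from a concentration–response curve with top and bottom fixed at 100 and 0; n = 3–5 oocytes per concentration.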

[2] = target: T1, Neuronal acetylcholine receptor; alpha3/beta4; assay: Displacement of [3H]epibatadine from rat alpha3beta4 nAChR expressed in HEK293 cells after 2 hrs by betaplate counting analysis; assay type: cell-based
How it was run: (§1)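 Membranes from HEK293 cells stably expressing α3β4 or α4β2 nAChR, homogenised in 50 mM Tris pH 7.4 and washed by centrifugation. Incubated 2 h at room temperature with peptide and 0.31 nM [3H]epibatidine; filtered on PEI-soaked glass fibre, counted. Nonspecific binding with 0.1 μM unlabeled epibatidine. Ki by Cheng–Prusoff from IC50.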

[3] = target: Neuronal acetylcholine receptor; alpha3/beta4 (Rattus norvegicus) (UniProt P04757+P12392); assay: Antagonist activity at rat alpha3beta4 nAChR expressed in HEK293 cells assessed as inhibition of epibatadine-induced effect at 10 uM after 30 mins by fluorescent membrane potential assay relative to mecamylamine; assay type: cell-based
How it was run: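 Rat α3β4 nAChR stably expressed in HEK293 cells; crude, SPE-desalted individual peptides tested at 10 μM in HBSS with membrane potential blue dye, 30 min at 37 °C. Fluorescence change read after epibatidine (0.1 μM). Percent inhibition set against 10 μM mecamylamine taken as 100%.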

[4] = target: T1, Neuronal acetylcholine receptor; alpha3/beta4; assay: Antagonist activity at rat alpha3beta4 nAChR expressed in HEK293 cells assessed as inhibition of epibatadine-induced effect after 30 mins by fluorescent membrane potential assay; assay type: cell-based
How it was run: (§2)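 Stably transfected HEK293 lines (KXα3β4R2, KXα3β2R2, KXα4β2R2; rat subunits) grown in DMEM/10% FBS with G-418, plated 24 h before assay. Cells washed with HBSS, peptide added, then membrane potential blue dye, 30 min at 37 °C. Fluorescence (ex 565/em 530 nm) read up to 60 s after epibatidine to 0.1 μM. IC50 from maximal responses across concentrations; n = 4.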

[5] = target: Neuronal acetylcholine receptor; alpha3/beta2 (Rattus norvegicus, UniProt P04757+P12390); assay: Antagonist activity at rat alpha3beta2 nAChR expressed in HEK293 cells assessed as inhibition of epibatadine-induced effect after 30 mins by fluorescent membrane potential assay; assay type: cell-based; how it was run: as §2
[6] = target: Neuronal acetylcholine receptor; alpha4/beta2 (Rattus norvegicus, UniProt P09483+P12390); assay: Antagonist activity at rat alpha4beta2 nAChR expressed in HEK293 cells assessed as inhibition of epibatadine-induced effect after 30 mins by fluorescent membrane potential assay; assay type: cell-based; how it was run: as §2
[7] = target: Neuronal acetylcholine receptor; alpha4/beta2 (Rattus norvegicus) (UniProt P09483+P12390); assay: Displacement of [3H]epibatadine from rat alpha4beta2 nAChR expressed in HEK293 cells up to 10 uM after 2 hrs by betaplate counting analysis; assay type: cell-based; how it was run: as §1
HEK293 = assay: Selectivity ratio of IC50 for rat alpha3beta4 nAChR expressed in HEK293 cells to IC50 for rat alpha3beta2 nAChR expressed in HEK293 cells; assay type: cell-based
[8] = target: Neuronal acetylcholine receptor; alpha3/beta4 (Homo sapiens, UniProt P30926+P32297); assay: Antagonist activity at alpha3beta4 nAChR (unknown origin); assay type: protein-complex assay; how it was run: as §2
Neuronal acetylcholine receptor; alpha3/beta4 (Homo sapiens, UniProt P30926+P32297), sequence (P30926 whole entry): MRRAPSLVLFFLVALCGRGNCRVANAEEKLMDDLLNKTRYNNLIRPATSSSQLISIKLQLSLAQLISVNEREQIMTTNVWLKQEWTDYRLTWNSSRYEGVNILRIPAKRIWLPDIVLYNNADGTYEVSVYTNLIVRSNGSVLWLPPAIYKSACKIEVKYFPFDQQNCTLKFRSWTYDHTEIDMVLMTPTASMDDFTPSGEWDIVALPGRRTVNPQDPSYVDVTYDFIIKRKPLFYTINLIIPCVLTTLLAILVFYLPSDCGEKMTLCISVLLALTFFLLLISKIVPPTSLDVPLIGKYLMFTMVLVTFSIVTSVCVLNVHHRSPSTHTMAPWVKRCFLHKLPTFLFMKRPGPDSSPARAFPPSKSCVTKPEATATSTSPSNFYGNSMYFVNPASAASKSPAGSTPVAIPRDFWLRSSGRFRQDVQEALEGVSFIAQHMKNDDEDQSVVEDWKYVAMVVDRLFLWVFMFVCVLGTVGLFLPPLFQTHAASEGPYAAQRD
Neuronal acetylcholine receptor; alpha3/beta4 (Homo sapiens, UniProt P30926+P32297), sequence (P32297 whole entry): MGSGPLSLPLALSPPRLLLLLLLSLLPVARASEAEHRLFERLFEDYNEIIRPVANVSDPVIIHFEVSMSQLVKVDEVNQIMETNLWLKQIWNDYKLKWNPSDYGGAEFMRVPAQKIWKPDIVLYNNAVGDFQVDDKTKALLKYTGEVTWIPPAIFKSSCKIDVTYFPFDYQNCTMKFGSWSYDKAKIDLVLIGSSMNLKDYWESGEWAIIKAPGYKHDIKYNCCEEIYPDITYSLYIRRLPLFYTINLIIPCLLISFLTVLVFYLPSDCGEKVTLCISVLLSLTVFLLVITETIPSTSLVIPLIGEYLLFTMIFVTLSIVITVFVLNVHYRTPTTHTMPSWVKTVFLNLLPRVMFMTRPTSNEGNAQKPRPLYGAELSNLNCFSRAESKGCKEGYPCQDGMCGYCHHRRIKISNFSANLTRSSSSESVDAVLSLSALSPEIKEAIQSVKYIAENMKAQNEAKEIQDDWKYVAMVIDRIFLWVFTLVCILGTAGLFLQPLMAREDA

T1 sequence (P04757 whole entry, the tested form may be a part): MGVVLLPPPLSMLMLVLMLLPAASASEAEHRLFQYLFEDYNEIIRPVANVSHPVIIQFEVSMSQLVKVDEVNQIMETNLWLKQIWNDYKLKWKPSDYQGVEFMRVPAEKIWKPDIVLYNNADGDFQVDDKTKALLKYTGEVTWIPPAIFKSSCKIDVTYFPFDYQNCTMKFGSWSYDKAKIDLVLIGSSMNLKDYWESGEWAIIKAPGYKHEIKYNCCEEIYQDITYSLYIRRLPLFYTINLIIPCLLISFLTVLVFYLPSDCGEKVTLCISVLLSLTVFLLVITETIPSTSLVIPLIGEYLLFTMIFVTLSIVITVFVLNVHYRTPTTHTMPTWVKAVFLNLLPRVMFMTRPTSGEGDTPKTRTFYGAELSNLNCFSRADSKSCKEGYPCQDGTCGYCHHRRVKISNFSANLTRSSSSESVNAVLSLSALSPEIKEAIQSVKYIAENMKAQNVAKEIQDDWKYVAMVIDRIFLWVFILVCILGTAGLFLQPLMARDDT
T1 sequence (P12392 whole entry, the tested form may be a part): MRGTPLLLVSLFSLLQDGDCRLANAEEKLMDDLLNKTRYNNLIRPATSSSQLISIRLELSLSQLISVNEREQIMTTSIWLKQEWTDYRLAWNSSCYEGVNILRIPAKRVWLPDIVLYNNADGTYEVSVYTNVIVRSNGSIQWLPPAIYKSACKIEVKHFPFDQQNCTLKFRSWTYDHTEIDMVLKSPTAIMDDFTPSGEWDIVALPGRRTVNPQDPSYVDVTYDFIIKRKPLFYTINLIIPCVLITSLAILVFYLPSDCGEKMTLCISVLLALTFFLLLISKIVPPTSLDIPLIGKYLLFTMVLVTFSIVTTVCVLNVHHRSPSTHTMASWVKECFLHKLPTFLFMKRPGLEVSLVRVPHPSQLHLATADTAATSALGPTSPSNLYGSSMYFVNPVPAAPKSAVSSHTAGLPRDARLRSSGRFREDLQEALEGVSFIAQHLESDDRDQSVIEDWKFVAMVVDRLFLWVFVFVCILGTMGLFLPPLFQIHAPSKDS
Neuronal acetylcholine receptor; alpha4/beta2, sequence (P09483 whole entry): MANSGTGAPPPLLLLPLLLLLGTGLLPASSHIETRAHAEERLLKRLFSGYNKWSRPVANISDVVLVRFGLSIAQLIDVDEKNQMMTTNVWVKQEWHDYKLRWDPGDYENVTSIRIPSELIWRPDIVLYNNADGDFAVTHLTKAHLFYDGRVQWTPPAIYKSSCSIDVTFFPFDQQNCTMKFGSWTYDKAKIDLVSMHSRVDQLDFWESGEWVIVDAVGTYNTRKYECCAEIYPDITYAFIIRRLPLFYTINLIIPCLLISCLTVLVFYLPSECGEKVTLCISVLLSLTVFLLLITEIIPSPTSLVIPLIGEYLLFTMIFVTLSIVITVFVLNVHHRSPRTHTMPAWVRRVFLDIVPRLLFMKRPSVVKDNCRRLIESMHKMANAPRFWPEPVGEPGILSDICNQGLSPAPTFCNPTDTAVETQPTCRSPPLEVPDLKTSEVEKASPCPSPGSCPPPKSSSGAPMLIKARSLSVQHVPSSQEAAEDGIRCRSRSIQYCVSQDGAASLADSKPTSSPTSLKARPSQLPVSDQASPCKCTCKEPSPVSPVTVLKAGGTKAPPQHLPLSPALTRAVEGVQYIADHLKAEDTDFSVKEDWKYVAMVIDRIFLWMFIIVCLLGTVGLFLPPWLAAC
Neuronal acetylcholine receptor; alpha4/beta2, sequence (P12390 whole entry): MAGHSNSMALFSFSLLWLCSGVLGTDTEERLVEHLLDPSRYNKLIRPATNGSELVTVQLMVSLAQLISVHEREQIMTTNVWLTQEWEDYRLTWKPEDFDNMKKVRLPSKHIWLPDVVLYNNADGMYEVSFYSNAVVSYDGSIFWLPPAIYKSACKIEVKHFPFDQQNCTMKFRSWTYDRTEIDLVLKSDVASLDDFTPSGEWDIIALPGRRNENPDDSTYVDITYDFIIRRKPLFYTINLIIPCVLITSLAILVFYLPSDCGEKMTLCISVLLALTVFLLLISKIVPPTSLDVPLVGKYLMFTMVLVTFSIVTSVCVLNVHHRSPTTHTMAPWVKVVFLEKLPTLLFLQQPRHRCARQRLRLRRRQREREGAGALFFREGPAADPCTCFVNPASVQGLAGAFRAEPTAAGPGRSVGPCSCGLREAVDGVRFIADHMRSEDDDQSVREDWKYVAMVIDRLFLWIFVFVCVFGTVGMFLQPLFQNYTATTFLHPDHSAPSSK
Neuronal acetylcholine receptor; alpha3/beta2, sequence (P04757 whole entry): as the sequence (P04757 whole entry, the tested form may be a part) above
Neuronal acetylcholine receptor; alpha3/beta2, sequence (P12390 whole entry): as the sequence (P12390 whole entry) above

C[C@@H]1NC(=O)[C@H](Cc2ccccc2)NC(=O)[C@@H]2CSSC[C@H](NC(=O)CN)C(=O)N[C@@H](CSSC[C@@H](C(=O)O)NC(=O)[C@H](CC(=O)O)NC(=O)[C@@H]3CCCN3C(=O)[C@H](CC(N)=O)NC(=O)[C@H]([C@@H](C)O)NC1=O)C(=O)N[C@@H](CO)C(=O)N[C@@H](Cc1ccc(O)cc1)C(=O)N1CCC[C@H]1C(=O)N1CCC[C@H]1C(=O)N2
IC50 [1]: 770 nM

CC(C)C[C@@H]1NC(=O)[C@H](C(C)C)NC(=O)[C@H](C)NC(=O)[C@@H]2CSSC[C@H](NC(=O)CN)C(=O)N[C@@H](CSSC[C@@H](C(=O)O)NC(=O)[C@H](Cc3ccc(O)cc3)NC1=O)C(=O)N[C@@H](CO)C(=O)N[C@@H]([C@H](C)O)C(=O)N1CCC[C@H]1C(=O)N1CCC[C@H]1C(=O)N2
Ki [2]: 851 nM | IC50 [1]: 27.7 nM | inhibition [3]: 94.4% | IC50 [4]: 265 nM | IC50 [5]: 26 nM | IC50 [6]: > 10000 nM | Activity [7]: inactive | Ratio IC50 (HEK293): 10

CC(C)C[C@@H]1NC(=O)[C@H](CCC(=O)O)NC(=O)[C@@H]2CCCN2C(=O)[C@H](Cc2cnc[nH]2)NC(=O)[C@H](CC(N)=O)NC(=O)[C@H](C(C)C)NC(=O)[C@H](CO)NC(=O)[C@@H]2CSSC[C@H](NC(=O)CN)C(=O)N[C@@H](CSSC[C@@H](C(=O)O)NC1=O)C(=O)N[C@@H](CO)C(=O)N[C@@H](Cc1cnc[nH]1)C(=O)N1CCC[C@H]1C(=O)N[C@@H](C)C(=O)N2 (H-GCCSHPACSVNHPELC-OH; disulfide 2-8, 3-16)
IC50 [1]: 480 nM

CC[C@H](C)[C@@H]1NC(=O)[C@H](Cc2cnc[nH]2)NC(=O)[C@@H]2CCCN2C(=O)[C@H](CC(N)=O)NC(=O)[C@H](CC(N)=O)NC(=O)[C@H](C(C)C)NC(=O)[C@H](CC(N)=O)NC(=O)[C@@H]2CSSC[C@H](NC(=O)CN)C(=O)N[C@@H](CSSC[C@@H](C(=O)O)NC1=O)C(=O)N[C@@H](CO)C(=O)N[C@@H](Cc1cnc[nH]1)C(=O)N1CCC[C@H]1C(=O)N[C@@H](C)C(=O)N2 (H-GCCSHPACNVNNPHIC-OH; disulfide 2-8, 3-16)
IC50 [8]: 97 nM

Source: ChEMBL document CHEMBL3232963, “Discovery of a potent and selective α3β4 nicotinic acetylcholine receptor antagonist from an α-conotoxin synthetic combinatorial library” (J Med Chem, 2014)
